This is an account of results in ChEMBL document CHEMBL4819032, “Structure-based design of highly selective 2,4,5-trisubstituted pyrimidine CDK9 inhibitors as anti-cancer agents” (Eur J Med Chem, 2021).

The target of test [1] is CDK9/cyclin T1 (Homo sapiens, UniProt P50750). Briefly: Inhibition of recombinant human full length CDK9/Cyclin T1 using KTFCGTPEYLAPEVRREPRILSEEEQEMFRDFDYIADWC as substrate incubated for 40 mins in presence of [gamma-33P]-ATP by scintillation counting method. Type of test: protein-complex assay. An outline of the steps:
(§1)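 Radiometric kinase assay with ATP at each kinase's Km(app). IC50 values come from 10-point dose-response curves, and apparent Ki is calculated from IC50 and the kinase's Km(ATP).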

For test [2], the species on record is Homo sapiens. Briefly: Selectivity index, ratio of Ki for inhibition of recombinant human full length CDK2/Cyclin A to Ki for inhibition of recombinant human full length CDK9/Cyclin T1. An outline of the steps:
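Ratio of apparent Ki values for the two CDK/cyclin complexes. Each Ki is derived from an IC50 (10-point radiometric dose-response, ATP at Km(app)) using the kinase's Km(ATP). The selectivity index is defined as Ki(CDK2)/Ki(CDK9).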

Test [3] has as its target CDK2/Cyclin A2 (Homo sapiens, UniProt P24941). Briefly: Inhibition of recombinant human full length CDK2/Cyclin A using histone H1 as substrate incubated for 40 mins in presence of [gamma-33P]-ATP by scintillation counting method. Type of test: protein-complex assay.
For test [4], the system named is HCT-116. Briefly: Growth inhibition of human HCT-116 cells after 48 hrs by MTT assay. Type of test: functional. On the technique in general: Formazan colour is commonly taken as a measure of viable cells.
The subject of test [5] is MCF7. Briefly: Growth inhibition of human MCF7 cells after 48 hrs by MTT assay. The test is classed as functional.
Test [6] deals with Cyclin-dependent kinase 1/cyclin B1 (Homo sapiens, UniProt P06493). Briefly: Inhibition of recombinant human full length CDK1/Cyclin B using histone H1 as substrate incubated for 40 mins in presence of [gamma-33P]-ATP by scintillation counting method. The test is classed as protein-complex assay. An outline of the steps: as §1
The target of test [7] is Cyclin-dependent kinase 7/ cyclin H (Homo sapiens, UniProt P50613). Briefly: Inhibition of recombinant human full length CDK7/Cyclin H using peptide as substrate incubated for 40 mins in presence of [gamma-33P]-ATP by scintillation counting method. Type of test: protein-complex assay. An outline of the steps: as §1
The species entered for test [8] is Homo sapiens. Briefly: Selectivity index, ratio of Ki for inhibition of recombinant human full length […].
A short description of test [9]: Growth inhibition of patient derived CLL cells after 48 hrs by annexin V-FITC staining based flow cytometric analysis. Type of test: functional. Particulars: Homo sapiens, CLL-CII. An outline of the steps: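 Freshly isolated primary CLL cells (10⁶/mL) in RPMI with 10% foetal calf serum, L-glutamine, penicillin and streptomycin, 37 °C, 5% CO₂, exposed to inhibitor for 48 h. Cells labelled with CD19-APC and annexin V-FITC; apoptosis quantified by flow cytometry in CD19+ cells. LD50 is the concentration killing 50% of CLL cells.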
Background: Flow cytometry measures light scatter and fluorescence of single cells or particles in a stream.

Test [10] relates to MDA-MB-468. Put plainly: Growth inhibition of human MDA-MB-468 cells after 48 hrs by MTT assay. The test is classed as functional.
In test [11] the test system is HeLa. Put plainly: Growth inhibition of human HeLa cells after 48 hrs by MTT assay. The test is classed as functional.
For test [12], the system named is A2780. Put plainly: Growth inhibition of human A2780 cells after 48 hrs by MTT assay. Type of test: functional.
In test [13] the test system is HT-29. Briefly: Growth inhibition of human HT-29 cells after 48 hrs by MTT assay. Type of test: functional.
For test [14], the system named is A549. Briefly: Growth inhibition of human A549 cells after 48 hrs by MTT assay. The test is classed as functional.
Test [15] relates to MIA PaCa-2. Briefly: Growth inhibition of human MIA PaCa-2 cells after 48 hrs by MTT assay. The test is classed as functional.

CDK9/cyclin T1, sequence (O60563 whole entry): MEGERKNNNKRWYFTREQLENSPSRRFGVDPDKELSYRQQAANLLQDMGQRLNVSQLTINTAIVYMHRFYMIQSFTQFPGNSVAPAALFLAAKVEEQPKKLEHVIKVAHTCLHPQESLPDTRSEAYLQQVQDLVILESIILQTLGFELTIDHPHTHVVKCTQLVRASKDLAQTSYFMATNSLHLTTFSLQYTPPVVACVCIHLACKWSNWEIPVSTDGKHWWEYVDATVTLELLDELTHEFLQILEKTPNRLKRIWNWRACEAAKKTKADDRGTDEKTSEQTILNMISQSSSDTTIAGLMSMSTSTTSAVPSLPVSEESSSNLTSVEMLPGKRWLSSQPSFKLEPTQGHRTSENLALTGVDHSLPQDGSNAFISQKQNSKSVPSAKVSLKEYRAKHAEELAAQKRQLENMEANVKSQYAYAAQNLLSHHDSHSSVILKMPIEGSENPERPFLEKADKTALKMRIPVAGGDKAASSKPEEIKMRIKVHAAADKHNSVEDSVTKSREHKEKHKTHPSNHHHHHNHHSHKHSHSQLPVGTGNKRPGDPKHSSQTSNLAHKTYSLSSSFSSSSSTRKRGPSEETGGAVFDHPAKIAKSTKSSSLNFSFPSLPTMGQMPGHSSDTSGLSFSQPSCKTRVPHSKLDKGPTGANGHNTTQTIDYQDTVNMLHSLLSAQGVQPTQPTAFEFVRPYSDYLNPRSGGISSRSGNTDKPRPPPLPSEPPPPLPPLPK
CDK9/cyclin T1, sequence (P50750 whole entry): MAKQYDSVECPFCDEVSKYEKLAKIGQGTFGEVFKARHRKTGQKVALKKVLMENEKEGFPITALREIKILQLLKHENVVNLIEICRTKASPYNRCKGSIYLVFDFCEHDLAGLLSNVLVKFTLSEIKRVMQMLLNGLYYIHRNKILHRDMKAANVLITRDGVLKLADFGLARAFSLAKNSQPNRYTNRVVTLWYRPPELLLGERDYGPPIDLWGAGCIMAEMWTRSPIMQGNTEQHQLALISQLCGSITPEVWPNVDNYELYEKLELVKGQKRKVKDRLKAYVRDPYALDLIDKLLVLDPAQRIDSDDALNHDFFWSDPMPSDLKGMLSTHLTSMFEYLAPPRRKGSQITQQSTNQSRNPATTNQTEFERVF
Cyclin-dependent kinase 1/cyclin B1, sequence (P06493 whole entry): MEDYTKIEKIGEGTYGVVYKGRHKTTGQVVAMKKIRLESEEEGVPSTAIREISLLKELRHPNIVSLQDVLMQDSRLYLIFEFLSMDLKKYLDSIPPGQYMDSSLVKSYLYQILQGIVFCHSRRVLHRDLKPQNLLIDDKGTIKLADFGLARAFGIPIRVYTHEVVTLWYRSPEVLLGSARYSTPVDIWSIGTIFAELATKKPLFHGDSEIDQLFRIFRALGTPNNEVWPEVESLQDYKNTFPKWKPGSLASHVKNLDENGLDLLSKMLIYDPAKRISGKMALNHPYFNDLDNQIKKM
Cyclin-dependent kinase 1/cyclin B1, sequence (P14635 whole entry, further chain): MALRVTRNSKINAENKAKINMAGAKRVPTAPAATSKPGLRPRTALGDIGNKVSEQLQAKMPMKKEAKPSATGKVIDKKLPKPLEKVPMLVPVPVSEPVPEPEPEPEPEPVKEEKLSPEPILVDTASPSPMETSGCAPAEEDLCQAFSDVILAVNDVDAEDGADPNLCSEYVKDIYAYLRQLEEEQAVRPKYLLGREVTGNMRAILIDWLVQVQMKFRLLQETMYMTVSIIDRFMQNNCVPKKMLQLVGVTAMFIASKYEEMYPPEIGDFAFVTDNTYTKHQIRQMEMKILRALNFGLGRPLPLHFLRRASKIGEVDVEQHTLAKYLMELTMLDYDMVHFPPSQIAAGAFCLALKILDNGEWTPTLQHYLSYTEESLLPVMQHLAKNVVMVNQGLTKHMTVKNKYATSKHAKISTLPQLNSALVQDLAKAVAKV
Cyclin-dependent kinase 7/ cyclin H, sequence (P51946 whole entry): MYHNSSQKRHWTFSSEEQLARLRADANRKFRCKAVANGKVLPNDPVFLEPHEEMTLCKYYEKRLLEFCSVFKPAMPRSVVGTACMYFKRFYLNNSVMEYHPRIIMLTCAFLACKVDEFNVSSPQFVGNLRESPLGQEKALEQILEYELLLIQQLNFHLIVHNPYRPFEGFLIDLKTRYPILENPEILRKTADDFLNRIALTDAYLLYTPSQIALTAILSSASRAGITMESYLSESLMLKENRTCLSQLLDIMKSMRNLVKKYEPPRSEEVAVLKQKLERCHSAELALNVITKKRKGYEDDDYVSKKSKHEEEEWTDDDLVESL
Cyclin-dependent kinase 7/ cyclin H, sequence (P50613 whole entry): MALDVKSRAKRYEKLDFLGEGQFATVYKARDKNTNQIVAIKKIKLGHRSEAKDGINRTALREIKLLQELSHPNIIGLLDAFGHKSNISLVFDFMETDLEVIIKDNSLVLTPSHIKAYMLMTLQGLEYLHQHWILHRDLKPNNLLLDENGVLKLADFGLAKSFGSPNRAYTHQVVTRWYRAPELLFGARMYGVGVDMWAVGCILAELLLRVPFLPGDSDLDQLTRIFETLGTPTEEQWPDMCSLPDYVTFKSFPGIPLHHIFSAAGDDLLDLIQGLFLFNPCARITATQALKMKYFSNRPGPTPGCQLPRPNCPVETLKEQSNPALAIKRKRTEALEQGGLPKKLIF

The Ki is the equilibrium dissociation constant of an inhibitor or competing ligand from its target. By GI50 is commonly meant the concentration that inhibits growth by half. A low value points to more potent growth inhibition. On to `CNc1nc(C)c(-c2nc(Nc3cccc(N4CCOCC4)c3)ncc2Cl)s1`, for which the Ki amounted to 4 nM in test [1] and 22 nM in [3]. Further, in [2], the Ratio Ki stood at 6. The GI50 in test [4] worked out at 430 nM; in [5] it was 720 nM.
`CNc1nc(C)c(-c2nc(Nc3cccc(N4CCNCC4)c3)ncc2C)s1`: the Ki is 1120 nM in test [6], 8 nM in test [1], 711 nM in test [3] and 472 nM in [7]. For the same compound, the Ratio Ki was determined as 89 in [2] and 100 in test [8]. For the same compound, the values for the GI50 in test [4] and in [5] were 830 nM and 860 nM, respectively.
In the case of `CNc1nc(C)c(-c2nc(Nc3cccc(N4CCN(C)CC4)c3)ncc2C)s1`, the Ki in test [1] was found to be 20 nM; in [3], 586 nM. Further, the Ratio Ki in test [2] amounted to 29. Besides, the values for the GI50 in test [4] and in test [5] were 1290 nM and 1890 nM, respectively.
The like results for `CNc1nc(C)c(-c2nc(Nc3cc(C)cc(N4CCCCCC4)c3)ncc2C#N)s1` were, in that order, 25 nM, 52 nM, 2, 4050 nM and 7040 nM.
The like results for `CNc1nc(C)c(-c2nc(Nc3cccc(N4CCCCCC4)c3)ncc2C#N)s1` were, in that order, 6 nM, 44 nM, 7, 1540 nM and 4130 nM.
The like results for `CNc1nc(C)c(-c2ccnc(Nc3cc(N4CCN(C(C)=O)CC4)cc(N4CCN(C(C)=O)CC4)c3)n2)s1` were, in that order, 187 nM, 2070 nM, 11, 200 nM and 420 nM.
Take `CNc1nc(C)c(-c2nc(Nc3cccc(N4CCN(C)CC4)c3)ncc2Cl)s1`: the Ki in test [1] was 5 nM; in test [3], 107 nM. Moreover, the Ratio Ki in [2] was found to be 21. Further, the concentration for 50% growth inhibition (GI50) in [4] came out at 660 nM; in [5], 680 nM.
The like results for `CNc1nc(C(C)C)c(-c2ccnc(Nc3cccc(N4CCN(C(C)=O)CC4)c3)n2)s1` were, in that order, 91 nM, 680 nM, 8, 80 nM and 70 nM.
The like results for `CNc1nc(C)c(-c2nc(Nc3cccc(N4CCOCC4)c3)ncc2C)s1` were, in that order, 10 nM, 444 nM, 44, 360 nM and 450 nM.
The like results for `CNc1nc(C(F)(F)F)c(-c2ccnc(Nc3cccc(N4CCCNCC4)c3)n2)s1` were, in that order, 8 nM, 14 nM, 2, 70 nM and 650 nM.
Take `CNc1nc(C)c(-c2nc(Nc3cc(N4CCN(C(C)=O)CC4)cc(N4CCN(C(C)=O)CC4)c3)ncc2C)s1`: the Ki is 43 nM in test [1] and 1370 nM in test [3]. For the same compound, in [2], the Ratio Ki stood at 32. The GI50 in test [4] stood at 780 nM; in [5], 2000 nM.
On to `CNc1nc(C)c(-c2nc(Nc3cccc(N4CCCNCC4)c3)ncc2C)s1`, for which the Ki in test [6] was found to be 785 nM; in test [1], 8 nM; in [3], 1240 nM; in [7] it was 89 nM. The Ratio Ki in [2] is 156; in test [8] it was 100. Also, the GI50 in test [4] is 1370 nM; in test [9], 810 nM; in test [5], 870 nM.
Turning to `CNc1nc(C)c(-c2ccnc(Nc3cccc(N4CCN(C(C)=O)CC4)c3)n2)s1`, the Ki is 32 nM in test [1] and 281 nM in test [3]. For the same compound, the Ratio Ki in test [2] turned out to be 9. Besides, the GI50 in test [4] came out at 580 nM; in test [5], 5280 nM.
The like results for `CNc1ncc(-c2ccnc(Nc3cccc(N4CCCNCC4)c3)n2)s1` were, in that order, 3 nM, 22 nM, 7, 80 nM and 60 nM.
The like results for `CNc1nc(C)c(-c2nc(Nc3cc(N4CCN(C(C)=O)CC4)cc(N4CCN(C(C)=O)CC4)c3)ncc2C#N)s1` were, in that order, 21 nM, 248 nM, 12, 700 nM and 2400 nM.
The like results for `C=Cc1cnc(Nc2cccc(N3CCOCC3)c2)nc1-c1sc(NC)nc1C` were, in that order, 62 nM, 503 nM, 8, more than 5000 nM and more than 5000 nM.
On to `CN1CC[C@H](c2c(O)cc(O)c3c(=O)cc(-c4ccccc4Cl)oc23)[C@H](O)C1` [ALVOCIDIB], for which the GI50 was 96 nM in test [10]; 43 nM in [11]; 64 nM in [12]; 131 nM in test [13]; 56 nM in test [4]; 145 nM in test [14]. Further, the figures for the GI50 in [5] and in [15] were 92 nM and 78 nM, respectively.
On to `CNc1nc(C)c(-c2nc(Nc3cccc(N4CCN(S(C)(=O)=O)CC4)c3)ncc2C)s1`, for which the Ki in test [1] was 7 nM; in test [3], 87 nM. Further, the Ratio Ki in test [2] was found to be 12. For the same compound, the GI50 came to 500 nM in [4] and 830 nM in [5].
The like results for `CNc1nc(C)c(-c2nc(Nc3cc(N4CCOCC4)cc(N4CCOCC4)c3)ncc2C#N)s1` were, in that order, 9 nM, 55 nM, 6, 20 nM and 90 nM.
The like results for `CNc1nc(C)c(-c2nc(Nc3cc(C)cc(N4CCOCC4)c3)ncc2C#N)s1` were, in that order, 5 nM, 16 nM, 3, 490 nM and 950 nM.
Consider `CNc1nc(C)c(-c2nc(Nc3cccc(N4CCNCC4)c3)ncc2C(F)(F)F)s1`, for which the figures for the Ki in test [1] and in [3] were 49 nM and 1930 nM, respectively. For the same compound, the Ratio Ki in test [2] stood at 40. For the same compound, the figures for the GI50 in test [4] and in test [5] were 4050 nM and 3050 nM, respectively.
The like results for `CNc1nc(C)c(-c2nc(Nc3cccc(N4CCNC(=O)CC4)c3)ncc2C)s1` were, in that order, 19 nM, 525 nM, 28, 2120 nM and 6440 nM.
The like results for `CNc1nc(C2CC2)c(-c2ccnc(Nc3cccc(C(=O)NC4CCN(C)CC4)c3)n2)s1` were, in that order, 40 nM, 128 nM, 3, 770 nM and 1950 nM.
The like results for `CC(=O)N1CCN(c2cccc(Nc3ncc4c(n3)-c3sc(N)nc3CC4)c2)CC1` were, in that order, 34 nM, 87 nM, 2.5, 60 nM and 80 nM.
Regarding `CNc1nc(C)c(-c2nc(Nc3cccc(N4CCN(C(C)=O)CC4)c3)ncc2C)s1`, the results for the Ki in test [1] and in test [3] were 12 nM and 794 nM, respectively. Also, the Ratio Ki in [2] worked out at 66. For the same compound, the GI50 in test [4] was determined as 550 nM; in test [5] it was 3650 nM.
For the compound `CNc1nc(C)c(-c2nc(Nc3cccc(N4CCN(C(C)=O)CC4)c3)ncc2Br)s1`, the values for the Ki in test [1] and in test [3] were 7.5 nM and 125 nM, respectively. Further, the Ratio Ki in [2] came to 16.
With `CNc1nc(C)c(-c2nc(Nc3cccc(N4CCN(C(C)=O)CC4)c3)ncc2C(F)(F)F)s1`, the Ki in test [1] worked out at 95 nM; in test [3], 1220 nM. In addition, the Ratio Ki in [2] was found to be 13. Besides, the GI50 in test [4] is 4800 nM; in test [5], 25000 nM.
The like results for `CNc1nc(C)c(-c2ccnc(Nc3cc(N4CCOCC4)cc(N4CCOCC4)c3)n2)s1` were, in that order, 47 nM, 831 nM, 18, 340 nM and 380 nM.
The like results for `CNc1nc(C)c(-c2nc(Nc3cc(C)cc(N4CCNCC4)c3)ncc2C#N)s1` were, in that order, 6 nM, 45 nM, 8, 80 nM and 610 nM.
